Experimental data as given in ChEMBL document CHEMBL3259576, “Design and Evaluation of ω-Hydroxy Fatty Acids Containing α-GalCer Analogues for CD1d-Mediated NKT Cell Activation” (ACS Med Chem Lett, 2014).
Active and inactive are the calls of the source.

Key:
Mus musculus [1] = species on record: Mus musculus; test: Stimulation of mouse CD1d-mediated IFN-gamma production in C57BL/6 mouse splenocytes measured at 32 ng/ml after 72 hrs by ELISA; type: cell-based
Method in brief: (§1)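 Mouse splenocytes were treated individually with glycolipid and cultured for 72 h. IFN-γ and IL-4 in the culture were then measured. Results are expressed as relative activity, as means ±SD of triplicates, from one representative of two independent experiments.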

RBL = test: Stimulation of mouse CD1d-mediated IL-2 production in DN32.D3 hybridoma cells co-cultured with mouse CD1d transfected RBL cells measured at 32 to 500 ng/ml after 16 hrs by ELISA
Mus musculus [2] = species on record: Mus musculus; test: Stimulation of mouse CD1d-mediated IL-4 production in mouse splenocytes measured at 32 ng/ml after 72 hrs by ELISA; type: cell-based; method in brief: as §1
Mus musculus [3] = test: In vivo stimulation of mouse CD1d-mediated peak IL4 production in C57BL/6 mouse serum measured at 0.5 ug, iv after 2 hrs by ELISA; type: functional, organism-based
Mus musculus [4] = test: In vivo stimulation of mouse CD1d-mediated peak IFN-gamma production in C57BL/6 mouse serum measured at 0.5 ug, iv after 12 hrs by ELISA; type: functional, organism-based

Measured: Activity

CCCCCCCCCCCCCC[C@@H](O)[C@@H](O)[C@H](CO[C@H]1O[C@H](CO)[C@H](O)[C@H](O)[C@H]1O)NC(=O)CCCCCCCCCCC
active: Mus musculus [1] | RBL | Mus musculus [2]

CCCCCCCCCCCCCC[C@@H](O)[C@@H](O)[C@H](CO[C@H]1O[C@H](CO)[C@H](O)[C@H](O)[C@H]1O)NC(=O)CCCCCCCCCCCO
active: Mus musculus [1] | RBL | Mus musculus [2]

CCCCCCCCCCCCCC[C@@H](O)[C@@H](O)[C@H](CO[C@H]1O[C@H](CO)[C@H](O)[C@H](O)[C@H]1O)NC(=O)CCCCCCCCCCO
active: Mus musculus [3] | Mus musculus [1] | RBL | Mus musculus [2] | Mus musculus [4]

CCCCCCCCCCCCCC[C@@H](O)[C@@H](O)[C@H](CO[C@H]1O[C@H](CO)[C@H](O)[C@H](O)[C@H]1O)NC(=O)CCCCCCCCCCCCCCCO
active: Mus musculus [1] | Mus musculus [2]

CCCCCCCCCCCCCCCCCCCCCCCCCC(=O)N[C@@H](CO[C@H]1O[C@H](CO)[C@H](O)[C@H](O)[C@H]1O)[C@H](O)[C@H](O)CCCCCCCCCCCCCC
active: Mus musculus [3] | Mus musculus [1] | RBL | Mus musculus [2] | Mus musculus [4]

CCCCCCCCCCCCCC[C@@H](O)[C@@H](O)[C@H](CO[C@H]1O[C@H](CO)[C@H](O)[C@H](O)[C@H]1O)NC(=O)CCCCCCCCCC
active: Mus musculus [1] | RBL | Mus musculus [2]
